# Laboratory results as given in ChEMBL document CHEMBL1152455, “Ribosome protection prevents azithromycin-mediated quorum-sensing modulation and stationary-phase killing of Pseudomonas aeruginosa” (2007).
# Active and inactive are the calls of the source. The calls are words filed in the database; no cut-off is given here.
# Legend:
# [1] = system: Pseudomonas aeruginosa; test: Inhibition of elastase production in Pseudomonas aeruginosa PT1300 harboring vector pEX1.8 after 18 hrs by elastin Congo red assay; type: functional, organism-based
# Procedure, shortened: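 Cultures grew 7 h in Pseudomonas broth. Supernatant was mixed with excess elastin Congo red (4 mg/ml) in 0.1 M Tris pH 7.4, 1 mM CaCl2 and held 18 h at 37°C. After centrifugation, A495 was read and expressed as OD495/OD600 of the culture. Values are means ± standard deviations of five independent experiments.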
# [2] = Ratio of bactericidal activity against Pseudomonas aeruginosa PT712 harboring mutation in bacterial rhlA protein to bactericidal activity against wild type Pseudomonas aeruginosa PAO1 PT5; type: functional
# Procedure, shortened: (§1)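 Overnight LB cultures (with carbenicillin 100 μg/ml or gentamicin 15 μg/ml for plasmid strains) were diluted to OD600 0.05 in antibiotic-free LB and grown at 37°C to stationary phase. Azithromycin was added to 2-ml aliquots at similar cell densities, and incubation continued 20–22 h at 37°C. Viable counts came from serial dilutions plated on LB agar.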
# [3] = system: Pseudomonas aeruginosa; test: Inhibition of swarming motility of Pseudomonas aeruginosa PT1300 harboring vector pEX1.8 at 2 ug/ml after 18 hrs; type: functional, organism-based
# Procedure, shortened: (§2)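 Swarm plates were 0.5% agar M9 with 0.2% glucose, 1 mM MgSO4 and 0.05% glutamate as nitrogen source, containing azithromycin. Three μl of overnight LB culture was spotted, and plates were read after 18 h at 37°C.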
# [4] = system: Pseudomonas aeruginosa; test: Inhibition of rhamnolipid production in Pseudomonas aeruginosa 12B overexpressing mexXY incubated for 24 hrs at 37 degC further 24 hrs at 25 degC; type: functional, organism-based
# Procedure, shortened: (§3)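 SW plates (M9 with 0.1% glutamate replacing NH4Cl, 0.2% glucose, 1 mM MgSO4) carried an azithromycin gradient of 0–50 μg/ml. Three-μl droplets of about 10^6 CFU were spotted at equal spacing. Plates were incubated 24 h at 37°C, then 24 h at 25°C.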
# [5] = system: Pseudomonas aeruginosa; test: Inhibition of rhamnolipid production in Pseudomonas aeruginosa PT1300 harboring vector pEX1.8 up to 50 ug/ml incubated for 24 hrs at 37 degC further 24 hrs at 25 degC; type: functional, organism-based; procedure, shortened: as §3
# [6] = system: Pseudomonas aeruginosa; test: Bactericidal activity against stationary-phase Pseudomonas aeruginosa PT1308 culture expressing Clostridium perfringens 23S rRNA methylase ErmBP assessed as effect on cell viability at 1 to 16 ug/ml after 22 hrs by plating serial dilution method; type: functional, organism-based; procedure, shortened: as §1
# [7] = system: Pseudomonas aeruginosa; test: Inhibition of rhamnolipid production in Pseudomonas aeruginosa PT1323 harboring pAKRHL expressing rhlAB gene up to 50 ug/ml incubated for 24 hrs at 37 deg C further 24 hrs at 25 deg C; type: functional, organism-based; procedure, shortened: as §3
# [8] = system: Pseudomonas aeruginosa; test: Bactericidal activity against Pseudomonas aeruginosa PT1332 rhlA mutant harboring vector pAK1900 at 2 to 18 ug/ml after 22 hrs by plating serial dilution method; type: functional; procedure, shortened: as §1
# [9] = system: Pseudomonas aeruginosa; test: Antimicrobial activity against exponential-phase Pseudomonas aeruginosa PT1323 cultures harboring mutation in bacterial rhlA protein and expressing rhamnosyltransferase rhlAB gene at 1 mg/ml after 18 hrs by susceptibility assay; type: functional, organism-based
# Procedure, shortened: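 LB agar plates with an azithromycin gradient (maximal 1 mg/ml) were streaked with each strain. Plates were read after 18 h at 37°C.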
# [10] = system: Pseudomonas aeruginosa; test: Bactericidal activity against stationary-phase Pseudomonas aeruginosa PT1300 culture harboring vector pEX1.8 at 1 to 16 ug/ml after 22 hrs by plating serial dilution method in presence of 1 mM Mg2+; type: functional, organism-based
# Procedure, shortened: (§4)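 Stationary-phase LB cultures of PT1300 or PT1308 received azithromycin plus 1 mM MgSO4, then 22 h at 37°C. Viable counts came from serial dilutions plated on LB agar. Values are means ± standard deviations of three independent experiments.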
# [11] = system: Pseudomonas aeruginosa; test: Bactericidal activity against stationary-phase Pseudomonas aeruginosa PT1308 culture expressing Clostridium perfringens 23S rRNA methylase ErmBP at 1 to 16 ug/ml after 22 hrs by plating serial dilution method in presence of 1 mM Mg2+; type: functional, organism-based; procedure, shortened: as §4
# [12] = system: Pseudomonas aeruginosa; test: Bactericidal activity against Pseudomonas aeruginosa PT1323 harboring rhlAB-encoding pAKRHL at 2 to 18 ug/ml after 22 hrs by plating serial dilution method; type: functional; procedure, shortened: as §1
# [13] = system: Pseudomonas aeruginosa; test: Bactericidal activity against stationary-phase Pseudomonas aeruginosa PT1300 culture harboring vector pEX1.8 after 20 to 22 hrs by plating serial dilution method; type: functional, organism-based; procedure, shortened: as §1
# [14] = system: Pseudomonas aeruginosa; test: Inhibition of swarming motility of Pseudomonas aeruginosa PT1308 expressing Clostridium perfringens 23S rRNA methylase ErmBP at 2 ug/ml after 18 hrs; type: functional, organism-based; procedure, shortened: as §2
# [15] = system: Pseudomonas aeruginosa; test: Inhibition of rhamnolipid production in azithromycin-hypersusceptible Pseudomonas aeruginosa 11B harboring mexX deletion mutant incubated for 24 hrs at 37 degC further 24 hrs at 25 degC; type: functional, organism-based; procedure, shortened: as §3
structure (smiles),measurement,setting,value
CC[C@H]1OC(=O)[C@H](C)[C@@H](O[C@H]2C[C@@](C)(OC)[C@@H](O)[C@H](C)O2)[C@H](C)[C@@H](O[C@@H]2O[C@H](C)C[C@H](N(C)C)[C@H]2O)[C@](C)(O)C[C@@H](C)CN(C)[C@H](C)[C@@H](O)[C@]1(C)O [AZITHROMYCIN],inhibition,[1],Dose-dependent effect
same,Ratio,[2],1000
same,inhibition,[3],Active
same,inhibition,[4],inactive
same,inhibition,[5],Active
same,Activity,[6],inactive
same,inhibition,[7],inactive
same,Activity,[8],1
same,Activity,[9],inactive
same,Activity,[10],inactive
same,Activity,[11],inactive
same,Activity,[12],4
same,Activity,[13],Dose-dependent effect
same,inhibition,[14],inactive
same,inhibition,[15],Active
